Experiments:
MS2 coat protein [1] = test: apparent Kd, MS2 coat protein; higher = weaker binding; RNA-MaP array; theophylline 2 mM where present
Outline: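 The apparent Kd is the median of filtered binding-curve fits, one per cluster, to green signal normalised to red-channel RNA signal and control-cluster median Fmax. The clusters were on Illumina sequencing chips, and stalled E. coli RNA polymerase had transcribed the designs on them. Titration used SNAP-549-labelled MS2 coat protein from 0.7 or 1.5 nM, doubling to 3 µM, without and then with constant ligand, in 100 mM Tris-HCl pH 7.5, 80 mM KCl, 4 mM MgCl2, BSA, DTT, yeast tRNA and Tween-20.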

MS2 coat protein [2] = test: apparent Kd, MS2 coat protein; higher = weaker binding; RNA-MaP array
Outline: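 Fluorescently labeled MS2 coat protein, from 1.5 nM to 3 μM, was incubated at room temperature with designed RNAs transcribed on an Illumina sequencing chip from sequenced DNA templates. Times ran from 0.8–1.5 h at the lowest concentrations to 10–20 min at the highest, in Tris-HCl pH 7.5 buffer with KCl, MgCl2, BSA, DTT, tRNA and Tween20, with or without input ligand. Each apparent Kd is the median of per-cluster binding-curve fits, and designs with fewer than 10 measured clusters were excluded.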

[3] = designed as: OFF switch for theophylline, no ligand
[4] = ligand present: theophylline, designed as: OFF switch for theophylline
[5] = designed as: ON switch for theophylline, no ligand
[6] = ligand present: theophylline, designed as: ON switch for theophylline
[7] = designed as: OFF switch for flavin mononucleotide, no ligand
[8] = ligand present: flavin mononucleotide, designed as: OFF switch for flavin mononucleotide

Sequence	apparent Kd (MS2 coat protein [1]; [3])	apparent Kd (MS2 coat protein [1]; [4])	apparent Kd (MS2 coat protein [1]; [5])	apparent Kd (MS2 coat protein [1]; [6])	further results
UAUAUAGUGAUGGAUACCAGCAGAGAAAACGUUUAUCCUAACAUGAGGAUCACCCAUGUAUGCCCUUGGCAGCUGUUGUUAUAUA	20.1 nM	28 nM	–	–	–
CUCCGAGGCUAUACUAUCCGCCUCAGUGAUACCAGAAUACCUAUAUUCCCUUGGCAGCAUCACAUGAGGAUCACCCAUGUGCCAU	–	–	12.5 nM	15.2 nM	–
CCAUAUGUAACUGAUACCAGUGUACUGACAUGAGGAUCACCCAUGUUGGGUUUUGUUGUACACCCUUGGCAGCAGAAUCAUAUGG	62.4 nM	80.4 nM	–	–	–
AUACCUAUUGAGUCGUGUUUCUAUUCAGAUACCAGACUUUUCGUUGUCCCUUGGCAGCUGUUUUACAUGAGGAUCACCCAUGUUG	15 nM	17.5 nM	–	–	–
GUAUGGAAACAUACUAGGGUAUCAUGAGAUACCAGUACAGAAAUGUACCCUUGGCAGCUCUAGCAUACAUGAGGAUCACCCAUGU	14 nM	22.9 nM	–	–	–
AUACCUAAUGAGUCGUGUAACUUUUCAGAUACCAGACUUUUCGUUGUCCCUUGGCAGCUGUUUUACAUGAGGAUCACCCAUGUUG	15.9 nM	38.1 nM	–	–	–
AUAUGAUCAUAUGAUACCAGAAAUGGUAUUCCUUUGUUUCUUACAUGAGGAUCACCCAUGUUCCCUUGGCAGCAUAUGAUCAUAU	187 nM	251 nM	–	–	–
AUGUCGUUGAAUAUAGCGGCUUGGAGUGAUACCAGCAUGAUCCAAUGCCCUUGGCAGCAUAACAUGAGGAUCACCCAUGUUCCAG	–	–	57.6 nM	74.6 nM	–
ACGAUAGGACAUGAGGAUCACCCAUGUGAUACCAGCCUGGAAACAGGCCCUUGGCAGCACAAAUACUCCAGAAACCUAUCGAAAA	258 nM	417 nM	–	–	–
GGUGGGACUUGUGAUACCAGCCCAAUUCGAAUCGAAUUGCACAUGAGGAUCACCCAUGUCGGCCCUUGGCAGCAUGAGUAUUUAU	–	–	312 nM	16.8 nM	–
AGUGUUAUAACUGAUACCAGACUCUCAUGUUUACAUGAGGAUCACCCAUGUUAUUUCUUUGUCCCUUGGCAGCAGAAUUUACACA	–	–	317 nM	49.3 nM	–
UGUUUGGUGCGCGAGUGUUGGAUAAAUGAUACCAGUGUAGAUGUACGCCCUUGGCAGCGUAUCCGAACAUGAGGAUCACCCAUGU	–	–	37.7 nM	67.2 nM	–
UCUCGGUCUUUCUUUCUCCGAGAAUAUGAUACCAGUUAGUUUUAUGGCCCUUGGCAGCAUAGAACAUGAGGAUCACCCAUGUGUU	–	–	94.2 nM	108 nM	–
GGAAGCAGGACUGAUACCAGUCCAGCGAAUCAUACGACGCAACAUGAGGAUCACCCAUGUGACCCUUGGCAGCAGACUGCUACCG	–	–	31.5 nM	13.7 nM	–
AACCGAGGCUAUCCUCUACGACUAUGUGAUACCAGAAUAAUUUUAUUCCCUUGGCAGCAUGACAUGAGGAUCACCCAUGUCUCUU	–	–	39.2 nM	58.2 nM	–
GGAUAGAUAGGAGAUACCAGAUACAUCAACAUGAGGAUCACCCAUGUGUCUGCACUAAGUGUCCCUUGGCAGCUCGGAGAUCUGA	–	–	32.3 nM	20.5 nM	–
AGUGUUAUAACUGAUACCAGACCUUUGCUUAUACAUGAGGAUCACCCAUGUAAAAUGGCUGUCCCUUGGCAGCAGAGAAUACACA	–	–	46 nM	16.5 nM	–
ACAUGAGGAUCACCCAUGUUCCUCGCCGAUACCAGUGAAGAAUUACGCCCUUGGCAGCGGAAAGAGUAUUUUGGAGAUGAGGUAC	69.8 nM	83.5 nM	–	–	–
ACGACGCAUAGUGAUACCAGUAGAACAUGAGGAUCACCCAUGUCUGUGACGCACAAACUCUGCCCUUGGCAGCACUAUGCGUCAG	–	–	10.8 nM	17.4 nM	–
UAAAUAUUACUGGGUAAGGUAUAAAUAGAUACCAGCCAGAUAACUGGCCCUUGGCAGCUAAACAUGAGGAUCACCCAUGUAUAAU	–	–	37 nM	116 nM	–
UCUUUCUUUGUAGAUACCAGCGUGUUAUCUUUCUUUUGACAUGAGGAUCACCCAUGUAUAUGCCCUUGGCAGCUACAUAUUCUUU	–	–	18.5 nM	14.2 nM	–
AUCGUACCUGAUGAUACCAGCAAUUGCUCGUAACAUGAGGAUCACCCAUGUGAUCAGUGAUGCCCUUGGCAGCAUGAUCGGUGCA	–	–	262 nM	35.4 nM	–
GGUGAUCCGUAUCACCGGAUCAUCGGUGAUACCAGCAUCGAAAGAUGCCCUUGGCAGCACCAACAUGAGGAUCACCCAUGUAAUA	–	–	120 nM	25.9 nM	–
ACAUGAAGAUUAAUCGUGGGCAUACUCGAUACCAGUAUUUUAACCUACCCUUGGCAGCGACAUGAGGAUCACCCAUGUGAGAUGA	21.6 nM	28.9 nM	–	–	–
UGUUUGGUGCGCGAGUGUUGGAUAAUUGAUACCAGUGUAGAUGUACGCCCUUGGCAGCGAAUCCGAACAUGAGGAUCACCCAUGU	–	–	32.5 nM	87.2 nM	–

Sequence	apparent Kd (MS2 coat protein [1]; [3])	apparent Kd (MS2 coat protein [1]; [4])	apparent Kd (MS2 coat protein [1]; [5])	apparent Kd (MS2 coat protein [1]; [6])	further results
AUCUCAUAGAGUGAUACCAGACUACAUGAGGAUCACCCAUGUUACAUUUAAAUAUCAUUUGUCCCUUGGCAGCACAUGAAGUACA	28 nM	18 nM	–	–	–
UUAGAUAUGACAGAUACCAGCGUGUUGUAGAACAUGAGGAUCACCCAUGUAGUGAUCGAGCGCCCUUGGCAGCUGGUGUGUUUGG	–	–	149 nM	440 nM	–
ACACCGAAAGGUGCAUUUACCUUAUCAGAUACCAGACUUUACGUUGUCCCUUGGCAGCUGUAUCACAUGAGGAUCACCCAUGUUG	–	–	15.5 nM	16.5 nM	–
UAUAUAUAGAUGGAUACCAGCAGAGAAAACGUUUAUCCUAACAUGAGGAUCACCCAUGUAUGCCCUUGGCAGCUGUUUAUAUAUA	24.4 nM	31.6 nM	–	–	–
GAGCUGAUGUAGAGAUUUUAUUUCUGAGAUACCAGUACAGAAAUGUACCCUUGGCAGCUCAGCUUUACAUGAGGAUCACCCAUGU	17.2 nM	22.1 nM	–	–	–
UAUUUGGUGCGCGAGUGUUGGAUAAUUGAUACCAGUGAAGAAGAGCGCCCUUGGCAGCGAAUCCUAACAUGAGGAUCACCCAUGU	–	–	39.2 nM	48.7 nM	–
CAGCCUGAUUGGUAAAUCCCUCAUCGUGAUACCAGUCGAGUGAUCGACCCUUGGCAGCACAUGAGGAUCACCCAUGUGCGCGUAA	26.7 nM	29.8 nM	–	–	–
AAUAAGCAGCUGCCUUCCUCAUGAGCAGAUACCAGCUAGGAAACUAGCCCUUGGCAGCUGCAACAUGAGGAUCACCCAUGUAAUA	65.8 nM	73 nM	–	–	–
GAGCUGAUGUAGAGCUAAUAUAAGAGAGAUACCAGUACAGAAAUGUACCCUUGGCAGCUCAACUUUACAUGAGGAUCACCCAUGU	13.9 nM	16.9 nM	–	–	–
AAUAAGUAUCUGCUAGGUGAUCCAGCAGAUACCAGCUAGGAAACUAGCCCUUGGCAGCUGCAACAUGAGGAUCACCCAUGUAAUA	444 nM	228 nM	–	–	–
AUAACAUGAGGAUCACCCAUGUAAGCAGAUACCAGCUAGGAAACUAGCCCUUGGCAGCUGCAAUCCUCAUGUAUUGCAGCUGCAA	15.7 nM	36.2 nM	–	–	–
GGGAAUGAACGUGAUACCAGAGAUCCGGUCUCCGUCAAUAUACAUGAGGAUCACCCAUGUCUCCCUUGGCAGCACCGUCAUCGGG	14.8 nM	23.4 nM	–	–	–
AAUAACAUGAGGAUCACCCAUGUAAAAGAUACCAGAGUGAUGAUCCUCCCUUGGCAGCUUAAAACGCUAUUGGAAACAAUAGCGA	–	–	80.5 nM	168 nM	–
AAAAUAAAUAAAACACGUAACAUGAAGGAUACCAGACCGGAAACGGUCCCUUGGCAGCCUCUACAUGAGGAUCACCCAUGUCGUG	–	–	238 nM	30.9 nM	–
UGACAUUGCUCAGAUACCAGACAUGAGGAUCACCCAUGUACCAAGAAAACGUACAUAAAUGUCCCUUGGCAGCUGAGCAAUGUCU	524 nM	713 nM	–	–	–
UAAAAUAAUAAUGAUACCAGCCCUCCCUCCCGGGACAUGAGGAUCACCCAUGUCUCUCCCGGCCCUUGGCAGCAUAAAUAAUAAU	–	–	11.1 nM	14.2 nM	–
ACGUCACGUUUACUCGUGGUUUCGAUCGAUACCAGUAGCGAGAGUUACCCUUGGCAGCGACAUGAGGAUCACCCAUGUACGAAGA	13.5 nM	18.4 nM	–	–	–
AAUAUAAGUGUAAUUAUAUGUAUCUCUGAUACCAGACUCUCAUGUGUCCCUUGGCAGCAGUUACAUGAGGAUCACCCAUGUAUUA	–	–	103 nM	31.9 nM	–
ACGACGCAUAGUGAUACCAGCACAACAUGAGGAUCACCCAUGUCACAUAUGUUGUAAUAAUGCCCUUGGCAGCACUAUGCGUCAG	–	–	52 nM	87.3 nM	–
GUGUGGCGCUCAGGAUAUAGAAGGUCGCUAGUUCUAGAAGGGAGCAACGAGGUACCACAUGAGGAUCACCCAUGUUUGGUUGAC	–	–	–	–	apparent Kd (MS2 coat protein [2]; [7]): 15.4 nM; apparent Kd (MS2 coat protein [2]; [8]): 13.3 nM
CGCCUACAGGUGUACUAUUGUGGUGAAGAUACCAGAUAGCCCAAUAUCCCUUGGCAGCUUCAGACAUGAGGAUCACCCAUGUAUC	–	–	–	–	apparent Kd (MS2 coat protein [2]; [3]): 15.5 nM; apparent Kd (MS2 coat protein [2]; [4]): 27.6 nM
UCAUAGUCAGGAUAUUUAUUUGGCGGAGACUGCGGCCACCGAAAGAAGGGACAUGAGGAUCACCCAUGUAUCGG	–	–	–	–	apparent Kd (MS2 coat protein [2]; [7]): 16.3 nM; apparent Kd (MS2 coat protein [2]; [8]): 26.9 nM
GUUCCCUCACAGAAGGAGUGUGUUAGUUGCACAUGAGGAUCACCCAUGUAAUAAACACGUGGCCACUAGGAUAUGUUAAACUGC	–	–	–	–	apparent Kd (MS2 coat protein [2]; designed as: ON switch for flavin mononucleotide, no ligand): 12.9 nM; apparent Kd (MS2 coat protein [2]; ligand present: flavin mononucleotide, designed as: ON switch for flavin mononucleotide): 10.8 nM
AGUCCUCUGUACCCUGAUGCCCUCACUUUACGAGGACCGGUACGGCCGCCACUCGAAUCCCAACAUGAGGAUCACCCAUGUCGAC	–	–	–	–	apparent Kd (MS2 coat protein [2]; designed as: OFF switch for tryptophan, no ligand): 34.8 nM; apparent Kd (MS2 coat protein [2]; ligand present: tryptophan, designed as: OFF switch for tryptophan): 39.7 nM
GACAUGGGACAGAAGGCGCGUCACAUUUUUAUGCGAGGAUAUGUCACUACAUGAGGAUCACCCAUGUGAGUUGGGAUCUCGAAA	–	–	–	–	apparent Kd (MS2 coat protein [2]; [7]): 26.5 nM; apparent Kd (MS2 coat protein [2]; [8]): 64.1 nM
